Assay results from ChEMBL document CHEMBL4316604, “Discovery of Isaindigotone Derivatives as Novel Bloom's Syndrome Protein (BLM) Helicase Inhibitors That Disrupt the BLM/DNA Interactions and Regulate the Homologous Recombination Repair” (J Med Chem, 2019).
Active and inactive are the calls of the source. No cut-off for these calls is given here.

Key:
[1] = test system: RecQ-like DNA helicase BLM (Homo sapiens), P54132 [I1168A]; assay: Inhibition of His-tagged BLM I1168A mutant (unknown origin) binding to DNA assessed as effect on unbound DNA
RecQ-like DNA helicase BLM (Homo sapiens), P54132 [I1168A], sequence (P54132 whole entry I1168A): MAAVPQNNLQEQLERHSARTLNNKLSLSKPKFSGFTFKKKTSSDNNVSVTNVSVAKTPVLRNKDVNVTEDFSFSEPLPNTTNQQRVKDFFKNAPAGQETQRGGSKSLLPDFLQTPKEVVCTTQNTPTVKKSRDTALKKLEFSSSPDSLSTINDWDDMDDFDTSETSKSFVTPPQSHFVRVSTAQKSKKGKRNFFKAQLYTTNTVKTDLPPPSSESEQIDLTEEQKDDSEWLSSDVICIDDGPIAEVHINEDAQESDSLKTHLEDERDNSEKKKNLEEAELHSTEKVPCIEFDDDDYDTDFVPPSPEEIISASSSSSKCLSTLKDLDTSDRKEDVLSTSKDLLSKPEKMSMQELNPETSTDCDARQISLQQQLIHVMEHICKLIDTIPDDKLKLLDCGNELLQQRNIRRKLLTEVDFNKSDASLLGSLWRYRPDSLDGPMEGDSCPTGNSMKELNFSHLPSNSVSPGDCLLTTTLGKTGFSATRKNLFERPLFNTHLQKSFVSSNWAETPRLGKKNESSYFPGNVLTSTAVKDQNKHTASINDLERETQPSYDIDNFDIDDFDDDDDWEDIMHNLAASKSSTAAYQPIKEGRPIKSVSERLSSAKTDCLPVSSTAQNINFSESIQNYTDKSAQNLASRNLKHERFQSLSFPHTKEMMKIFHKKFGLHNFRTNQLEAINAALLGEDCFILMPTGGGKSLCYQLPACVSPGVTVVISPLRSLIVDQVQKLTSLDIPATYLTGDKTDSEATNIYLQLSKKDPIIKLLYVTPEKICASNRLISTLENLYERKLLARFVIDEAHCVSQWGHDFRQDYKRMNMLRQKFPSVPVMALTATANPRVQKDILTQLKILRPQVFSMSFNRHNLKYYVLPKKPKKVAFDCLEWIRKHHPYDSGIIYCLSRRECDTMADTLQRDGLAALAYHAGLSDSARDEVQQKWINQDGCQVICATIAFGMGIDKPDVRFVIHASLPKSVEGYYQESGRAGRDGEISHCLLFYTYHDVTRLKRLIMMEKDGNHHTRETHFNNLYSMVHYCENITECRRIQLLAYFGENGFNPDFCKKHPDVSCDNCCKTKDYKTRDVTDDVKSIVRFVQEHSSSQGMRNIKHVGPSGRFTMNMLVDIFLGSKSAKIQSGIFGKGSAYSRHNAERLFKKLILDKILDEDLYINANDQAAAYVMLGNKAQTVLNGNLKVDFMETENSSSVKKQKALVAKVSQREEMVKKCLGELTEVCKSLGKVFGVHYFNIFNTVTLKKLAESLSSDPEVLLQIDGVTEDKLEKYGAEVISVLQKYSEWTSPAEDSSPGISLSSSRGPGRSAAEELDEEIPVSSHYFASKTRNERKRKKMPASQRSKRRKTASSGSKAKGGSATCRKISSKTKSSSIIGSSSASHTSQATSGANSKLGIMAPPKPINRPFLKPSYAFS
How it was run: (§1)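 Biotinylated forked DNA (50 nM) immobilised on streptavidin plates overnight at 4 °C. BLM or mutant (100 nM final) premixed with serially halved ligand in 3% BSA blocking buffer, ≤1% DMSO, 1 h on ice. Applied to the blocked plate for 1 h at 37 °C. Bound BLM detected with anti-BLM and HRP secondary, TMB, A450; Hill fit.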

[2] = test system: RecQ-like DNA helicase BLM (Homo sapiens), P54132 [M1111A]; assay: Inhibition of His-tagged BLM M1111A mutant (unknown origin) binding to DNA assessed as effect on unbound DNA; how it was run: as §1
RecQ-like DNA helicase BLM (Homo sapiens), P54132 [M1111A], sequence (P54132 whole entry M1111A): as the sequence (P54132 whole entry I1168A) above, with M1111A, A1168I counted along it

[3] = biological target: T1, RecQ-like DNA helicase BLM (Homo sapiens, UniProt P54132); assay: Inhibition of BLM recruitment to DSB sites on chromosomes in human HCT116 cells at 0.5 to 1 uM after 48 hrs by ChIP assay; format: cell-based
T1 sequence (P54132 whole entry): as the sequence (P54132 whole entry I1168A) above, with A1168I counted along it
How it was run: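 HCT116 cells co-transfected with HRR(−) reporter DSB model (or chromosomal I-SceI DSBs) and I-SceI; after 24 h given 0–2 μM ligand for 24 h. Crosslinked in 1% formaldehyde, chromatin digested by micrococcal nuclease to 0.2–0.5 kb, IP with anti-BLM or anti-RAD51 (IgG control). qPCR at DSB sites, normalised to untreated; triplicate.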

[4] = biological target: T1, RecQ-like DNA helicase BLM; assay: Inhibition of 5'-biotin labeled duplex forked-DNA binding to BLM (unknown origin) assessed as increase in unbound DNA levels at 0.5 to 1 uM after 1 hr by filter-binding assay
How it was run: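 BLM (100 nM) preincubated with 0.5 or 1.0 μM ligand for 1 h at 37 °C, then mixed with 8 nM biotinylated duplex forked DNA. Vacuum-filtered through nitrocellulose over nylon membranes; DNA UV-crosslinked and detected by chemiluminescence. Dot grey levels give bound (upper) vs free (lower) DNA, relative to total.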

[5] = biological target: T1, RecQ-like DNA helicase BLM; assay: Inhibition of BLM in human HCT116 cells assessed as induction of HRR up-regulation at 1 uM after 24 hrs in presence of siRNA by GFP-based flow cytometry; format: cell-based
How it was run: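 HCT116 cells (2×10^5) co-transfected with DR-GFP HRR reporter and I-SceI plasmid; 24 h later treated with 0–2 μM ligand (reference 0–50 μM); BLM siRNA knockdown where stated. GFP-positive cells counted by flow cytometry and normalised to untreated; triplicate, mean ± SD.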

[6] = biological target: T1, RecQ-like DNA helicase BLM; assay: Inhibition of BLM in human HCT116 cells assessed as DNA damage by measuring gammaH2AX up to 2 uM after 48 hrs by […]; format: cell-based
[7] = biological target: T2, DNA repair protein RAD51 homolog 1 (Homo sapiens) (UniProt Q06609); assay: Induction of RAD51 (unknown origin) binding to ssDNA up to 1 uM […] by ELISA based DNA exchange activity assay
T2 sequence (whole entry): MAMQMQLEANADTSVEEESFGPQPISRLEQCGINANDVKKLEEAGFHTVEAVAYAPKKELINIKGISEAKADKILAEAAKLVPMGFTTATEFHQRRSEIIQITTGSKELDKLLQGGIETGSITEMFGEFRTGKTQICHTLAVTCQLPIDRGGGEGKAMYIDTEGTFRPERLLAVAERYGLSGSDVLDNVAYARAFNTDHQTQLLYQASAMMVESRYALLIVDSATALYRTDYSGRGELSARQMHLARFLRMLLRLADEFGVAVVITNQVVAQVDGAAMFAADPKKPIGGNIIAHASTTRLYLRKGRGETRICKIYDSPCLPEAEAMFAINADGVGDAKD
How it was run: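 Biotinylated duplex forked DNA (50 nM final) immobilised on streptavidin plates. BLM (10–1000 nM) preincubated 1 h at 37 °C with ligand series, then added with 250 nM RAD51 for 1 h at 37 °C, ELISA format. Bound RAD51 read at 450 nm as RAD51–ssDNA filament level.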

[8] = biological target: T1, RecQ-like DNA helicase BLM; assay: Inhibition of BLM in human HCT116 cells assessed as induction of RAD51 foci accumulation on gamma-H2AX foci at 1 to 2 after 24 hrs by immunofluorescence assay; format: cell-based
How it was run: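 HCT116 cells treated 24 h, fixed in 4% paraformaldehyde, permeabilised with 0.5% Triton X-100, blocked in 5% goat serum. Stained with γ-H2AX and RAD51 antibodies overnight at 4 °C, Alexa 488/647 secondaries and DAPI. Imaged by confocal microscopy for foci co-localisation.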

HCT-116 [9] = assay: Induction of apoptosis in human HCT116 cells assessed as apoptotic cells at 2 uM after 48 hrs by Hoechst/propidium iodide-staining based flow cytometry (reference value: 1.09%); format: functional
HCT-116 [10] = assay: Induction of apoptosis in human HCT116 cells assessed as increase in cleaved caspase 3 expression at 2 uM after 48 hrs by Western blot analysis; format: functional, cell-based
How it was run: (§2)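 HCT116 cells treated with ligand (DNA-damage proteins 24 h, apoptosis proteins 48 h), lysed in RIPA at 4 °C. 40 μg protein per lane resolved by SDS-PAGE, blotted to PVDF, probed with damage and apoptosis antibody panels; β-actin loading control; chemiluminescent detection.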

HCT-116 [11] = assay: Induction of apoptosis in human HCT116 cells assessed as increase in cleaved PARP expression at 2 uM after 48 hrs by Western blot analysis; format: functional, cell-based; how it was run: as §2
HCT-116 [12] = assay: Antiproliferative activity against human HCT116 cells after 24 hrs by MTT assay; format: functional, cell-based; settings: in the assay text read “48 hrs” for “24 hrs”
How it was run: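 HCT116 cells (5×10^3/well) grown 24 h, then exposed to 0–50 μM test agent; for knockdown, cells pre-treated with 50 nM BLM siRNA for 24 h first.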

[13] = biological target: T1, RecQ-like DNA helicase BLM; assay: Binding affinity to His-tagged BLM (642 to 1296 residues) (unknown origin) expressed in Escherichia coli BL21 (DE3) by ITC assay
How it was run: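 ITC at 25 °C in 2 mM MgCl2, 10 mM KH2PO4, pH 7.5: ligand (0.6 mM, syringe) titrated in 10 μL injections, 300 s apart, into BLM642-1296 wild-type or point mutant, or DNA (0.04 mM, cell). His-tagged BLM from E. coli BL21(DE3), induced with […] at 16 °C for 24 h. Heats integrated, fitted to 1:1 model for KD.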

HCT-116 [14] = assay: Induction of apoptosis in human HCT116 cells assessed as up-regulation of ATR phosphorylation up to 2 uM after 24 hrs by Western blot analysis
HCT-116 [15] = assay: Induction of apoptosis in human HCT116 cells assessed as up-regulation of CHK2 phosphorylation up to 2 uM after 24 hrs by Western blot analysis
[16] = biological target: T1, RecQ-like DNA helicase BLM; assay: Inhibition of BLM in human HCT116 cells assessed as increase in gamma-H2AX expression at half IC50 concentration after 24 hrs by Western blot analysis

inhibition [1]: inactive
inhibition [2]: inactive
inhibition [3]: Active
inhibition [4]: Active
inhibition [5]: Active
Activity [7]: inactive
inhibition [8]: Active
Kd [13]: 1800 nM
inhibition [16]: Active
SMILES: CCN(CC)CCCNc1cc2nc3n(c(=O)c2cc1F)CC/C3=C\c1ccc(C(C)C)cc1
inhibition [6]: Active
Activity (HCT-116 [9]): 71.59%
Activity (HCT-116 [10]): Active
Activity (HCT-116 [11]): Active
Activity (HCT-116 [12]): Dose-dependent effect
Activity (HCT-116 [14]): Active
Activity (HCT-116 [15]): Dose-dependent effect
